Values belong to the compound of their own block, whether it stands above or below them. Calls of active or inactive are those of the source. No cut-off for these calls is given here.
Columns and labels:
Assay type in all cases: cell-based
[1] = target: T1, Peroxisome proliferator-activated receptor gamma (Mus musculus) (UniProt P37238); assay: Agonist activity at PPARgamma in LPS-stimulated mouse RAW264.7 cells assessed as inhibition of NF-kappaB signaling by measuring reduction in iNOS mRNA level pretreated with compound for 1 hr followed by LPS stimulation for 6 hrs by RT-PCR analysis
T1 sequence (whole entry): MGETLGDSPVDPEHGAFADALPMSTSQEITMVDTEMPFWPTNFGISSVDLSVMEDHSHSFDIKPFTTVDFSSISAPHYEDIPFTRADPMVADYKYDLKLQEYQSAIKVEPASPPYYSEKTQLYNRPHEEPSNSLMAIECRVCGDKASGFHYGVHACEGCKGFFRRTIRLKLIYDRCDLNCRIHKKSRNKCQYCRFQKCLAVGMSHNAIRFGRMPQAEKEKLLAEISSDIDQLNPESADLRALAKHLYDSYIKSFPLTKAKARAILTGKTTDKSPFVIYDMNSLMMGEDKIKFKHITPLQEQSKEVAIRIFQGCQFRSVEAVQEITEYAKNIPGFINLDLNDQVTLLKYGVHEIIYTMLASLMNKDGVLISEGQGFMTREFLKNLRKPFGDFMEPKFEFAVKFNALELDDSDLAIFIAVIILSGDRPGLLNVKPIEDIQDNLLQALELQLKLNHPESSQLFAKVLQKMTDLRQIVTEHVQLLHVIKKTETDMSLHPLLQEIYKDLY
Outline: (§1)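 Trizol RNA, M-MLV cDNA, 27-cycle PCR, agarose gel with ethidium bromide stain; GAPDH as internal control. Three independent experiments.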

[2] = target: T1, Peroxisome proliferator-activated receptor gamma (Mus musculus); assay: Agonist activity at PPARgamma in LPS-stimulated mouse RAW264.7 cells assessed as inhibition of NF-kappaB p65 phosphorylation pretreated with compound for 1 hr followed by LPS stimulation for 30 mins by Western blot assay
Outline: (§2)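 For the antagonist arm, GW9662 (10 μM) was added 1 h before. Phospho-p65 read by Western blot on 10% SDS-PAGE, β-actin reference; three independent experiments.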

[3] = target: T1, Peroxisome proliferator-activated receptor gamma (Mus musculus); assay: Agonist activity at PPARgamma in LPS-stimulated mouse RAW264.7 cells assessed as inhibition of NF-kappaB signaling by measuring reduction in IL-1beta mRNA level at 50 uM pretreated with compound for 1 hr followed by LPS stimulation for 6 hrs by RT-PCR analysis relative to control; outline: as §1
[4] = target: T1, Peroxisome proliferator-activated receptor gamma (Mus musculus); assay: Agonist activity at PPARgamma in LPS-stimulated mouse RAW264.7 cells assessed as inhibition of NF-kappaB signaling by measuring reduction in TNFalpha mRNA level at 50 uM pretreated with compound for 1 hr followed by LPS stimulation for 6 hrs by RT-PCR analysis relative to control; outline: as §1
[5] = target: T1, Peroxisome proliferator-activated receptor gamma (Mus musculus); assay: Agonist activity at PPARgamma in LPS-stimulated mouse RAW264.7 cells assessed as inhibition of NF-kappaB signaling by measuring reduction in COX2 mRNA level at 50 uM pretreated with compound for 1 hr followed by LPS stimulation for 6 hrs by RT-PCR analysis relative to control; outline: as §1
[6] = target: T2, Peroxisome proliferator-activated receptor gamma (Homo sapiens) (UniProt P37231); assay: Agonist activity at full length human flag-tagged PPARgamma1 […] expressed in rat Ac2F cells coexpressing PPRE-X3-TK after 6 hrs by one-glo luciferase reporter gene assay
T2 sequence (whole entry): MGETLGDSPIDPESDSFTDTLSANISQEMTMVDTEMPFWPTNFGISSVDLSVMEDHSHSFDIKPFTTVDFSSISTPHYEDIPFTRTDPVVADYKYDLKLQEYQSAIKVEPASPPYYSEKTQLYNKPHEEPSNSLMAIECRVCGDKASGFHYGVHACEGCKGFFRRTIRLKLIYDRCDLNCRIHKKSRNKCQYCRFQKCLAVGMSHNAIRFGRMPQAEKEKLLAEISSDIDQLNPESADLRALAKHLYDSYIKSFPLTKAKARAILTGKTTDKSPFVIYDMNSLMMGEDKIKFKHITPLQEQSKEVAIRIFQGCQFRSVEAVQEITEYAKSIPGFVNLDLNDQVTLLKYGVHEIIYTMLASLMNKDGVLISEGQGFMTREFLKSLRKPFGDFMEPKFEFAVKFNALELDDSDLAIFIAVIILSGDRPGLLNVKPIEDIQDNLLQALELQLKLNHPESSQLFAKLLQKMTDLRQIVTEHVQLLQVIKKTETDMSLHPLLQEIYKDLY
Outline: (§3)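 Rat Ac2F cells at 70–80% confluence transfected by Lipofectamine 2000 with PPRE-X3-TK-luc (1 μg/well) plus pFlag-PPAR-γ1 or pcDNA3 (0.1 μg/well), 4 h, then 10 h in complete medium. Compound (5, 10, 20 μM) or rosiglitazone 5 μM added for 6 h in serum-free medium; ONE-Glo luminescence as fold of control, n = 3.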

[7] = target: T1, Peroxisome proliferator-activated receptor gamma (Mus musculus); assay: Agonist activity at PPARgamma in LPS-stimulated mouse RAW264.7 cells assessed as inhibition of NF-kappaB p65 phosphorylation at 30 uM pretreated with compound for 1 hr followed by LPS stimulation for 30 mins by Western blot assay relative to control; outline: as §2
[8] = target: T1, Peroxisome proliferator-activated receptor gamma (Mus musculus); assay: Agonist activity at PPARgamma in LPS-stimulated mouse RAW264.7 cells assessed as inhibition of NF-kappaB signaling by measuring reduction in COX2 protein level pretreated with compound for 1 hr followed by LPS stimulation measured after 24 hrs by Western blot analysis
[9] = target: T1, Peroxisome proliferator-activated receptor gamma (Mus musculus); assay: Agonist activity at PPARgamma in LPS-stimulated mouse RAW264.7 cells assessed as inhibition of NF-kappaB signaling by measuring reduction in NO production pretreated with compound for 1 hr followed by LPS stimulation measured after 24 hrs by Griess assay
Outline: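 Supernatant mixed 1:1 with Griess reagent, 20 min at 37 °C in the dark, A520; nitrite quantified against 0–100 μM sodium nitrite standards.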

[10] = target: T1, Peroxisome proliferator-activated receptor gamma (Mus musculus); assay: Agonist activity at PPARgamma in LPS-stimulated mouse RAW264.7 cells assessed as inhibition of NF-kappaB signaling by measuring reduction in IL-1beta production pretreated with compound for 1 hr followed by LPS stimulation measured after 24 hrs by ELISA
[11] = target: T1, Peroxisome proliferator-activated receptor gamma (Mus musculus); assay: Agonist activity at PPARgamma in LPS-stimulated mouse RAW264.7 cells assessed as inhibition of NF-kappaB signaling by measuring reduction in IL-1beta mRNA level pretreated with compound for 1 hr followed by LPS stimulation for 6 hrs by RT-PCR analysis; outline: as §1
[12] = target: T1, Peroxisome proliferator-activated receptor gamma (Mus musculus); assay: Agonist activity at PPARgamma in LPS-stimulated mouse RAW264.7 cells assessed as inhibition of NF-kappaB p65 phosphorylation at 30 uM pretreated with compound for 1 hr followed by LPS stimulation for 30 mins in presence of PPARgamma antagonist GW9662 by Western blot assay; outline: as §2
[13] = target: T1, Peroxisome proliferator-activated receptor gamma (Mus musculus); assay: Agonist activity at PPARgamma in LPS-stimulated mouse RAW264.7 cells assessed as inhibition of NF-kappaB signaling by measuring reduction in COX2 mRNA level pretreated with compound for 1 hr followed by LPS stimulation for 6 hrs by RT-PCR analysis; outline: as §1
[14] = target: T1, Peroxisome proliferator-activated receptor gamma (Mus musculus); assay: Agonist activity at PPARgamma in LPS-stimulated mouse RAW264.7 cells assessed as inhibition of NF-kappaB signaling by measuring reduction in IL-6 production pretreated with compound for 1 hr followed by LPS stimulation measured after 24 hrs by ELISA
[15] = target: T1, Peroxisome proliferator-activated receptor gamma (Mus musculus); assay: Agonist activity at PPARgamma in LPS-stimulated mouse RAW264.7 cells assessed as inhibition of NF-kappaB signaling by measuring reduction in iNOS mRNA level at 50 uM pretreated with compound for 1 hr followed by LPS stimulation for 6 hrs by RT-PCR analysis relative to control; outline: as §1
[16] = target: T1, Peroxisome proliferator-activated receptor gamma (Mus musculus); assay: Agonist activity at PPARgamma in LPS-stimulated mouse RAW264.7 cells assessed as inhibition of NF-kappaB signaling by measuring reduction in IL-6 mRNA level pretreated with compound for 1 hr followed by LPS stimulation for 6 hrs by RT-PCR analysis; outline: as §1
[17] = target: T1, Peroxisome proliferator-activated receptor gamma (Mus musculus); assay: Agonist activity at PPARgamma in LPS-stimulated mouse RAW264.7 cells assessed as inhibition of NF-kappaB signaling by measuring reduction in TNFalpha production pretreated with compound for 1 hr followed by LPS stimulation measured after 3 hrs by ELISA
[18] = target: T1, Peroxisome proliferator-activated receptor gamma (Mus musculus); assay: Agonist activity at PPARgamma in mouse RAW264.7 cells assessed as increase in protein expression level in nuclear fractions at 30 uM after 24 hrs by Western blot assay relative to control
Outline: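 Treated RAW 264.7 cells at 10 or 30 μM for 24 h, with rosiglitazone 10 or 30 μM as comparator. Nuclear fractions isolated by NE-PER extraction, protein by BCA, PPAR-γ by Western blot normalized to nuclear TFIIB; three independent experiments.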

[19] = target: T1, Peroxisome proliferator-activated receptor gamma (Mus musculus); assay: Agonist activity at PPARgamma in LPS-stimulated mouse RAW264.7 cells assessed as inhibition of NF-kappaB signaling by measuring reduction in IL-6 mRNA level at 50 uM pretreated with compound for 1 hr followed by LPS stimulation for 6 hrs by RT-PCR analysis relative to control; outline: as §1
[20] = target: T2, Peroxisome proliferator-activated receptor gamma (Homo sapiens); assay: Agonist activity at full length human flag-tagged PPARgamma1 […] expressed in rat Ac2F cells coexpressing PPRE-X3-TK at 20 uM after 6 hrs by one-glo luciferase reporter gene assay relative to control; outline: as §3
RAW264.7 = assay: Cytotoxicity against mouse RAW264.7 cells assessed as reduction in cell viability up to 50 uM after 24 hrs by WST assay; details: raw264.7, 24 h
Outline: (§4)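 Cells in high-glucose DMEM/10% heat-inactivated FBS with penicillin-streptomycin at 37 °C, 5% CO2; seeded 12 h, then exposed to compound for 24 h. WST reagent 1 h at 37 °C, absorbance at 450 nm.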

[21] = target: T1, Peroxisome proliferator-activated receptor gamma (Mus musculus); assay: Agonist activity at PPARgamma in LPS-stimulated mouse RAW264.7 cells assessed as inhibition of NF-kappaB signaling by measuring reduction in TNFalpha mRNA level pretreated with compound for 1 hr followed by LPS stimulation for 6 hrs by RT-PCR analysis; outline: as §1
[22] = Cytotoxicity against rat Ac2F cells assessed as reduction in cell viability up to 50 uM after 24 hrs by WST assay; outline: as §4
[23] = target: T1, Peroxisome proliferator-activated receptor gamma (Mus musculus); assay: Agonist activity at PPARgamma in LPS-stimulated mouse RAW264.7 cells assessed as inhibition of NF-kappaB signaling by measuring reduction in iNOS protein level pretreated with compound for 1 hr followed by LPS stimulation measured after 24 hrs by Western blot analysis

inhibition [1]: Dose-dependent effect | inhibition [2]: Dose-dependent effect | fold change (FC) [3]: 2.5 | fold change (FC) [4]: 2 | fold change (FC) [5]: 2 | Activity [6]: Dose-dependent effect | fold change (FC) [7]: 2.8 | inhibition [8]: Dose-dependent effect | inhibition [9]: Dose-dependent effect | inhibition [10]: Dose-dependent effect | inhibition [11]: Dose-dependent effect | inhibition [12]: inactive | inhibition [13]: Dose-dependent effect | inhibition [14]: Dose-dependent effect | fold change (FC) [15]: 5 | inhibition [16]: Dose-dependent effect | inhibition [17]: Dose-dependent effect | fold change (FC) [18]: 1.8 | fold change (FC) [19]: 5 | fold change (FC) [20]: 3 | inhibition [21]: Dose-dependent effect | inhibition [23]: Dose-dependent effect
SMILES: COC(=O)CC/C(C)=C/CC/C(C)=C/Cc1cc(O)c(C)cc1O
Activity (RAW264.7): Non-Toxic | Activity [22]: Non-Toxic

fold change (FC) [18]: 2.3
SMILES: CN(CCOc1ccc(CC2SC(=O)NC2=O)cc1)c1ccccn1 (stereo not given)

Reference: ChEMBL document CHEMBL4138282, “An Anti-Inflammatory PPAR-γ Agonist from the Jellyfish-Derived Fungus Penicillium chrysogenum J08NF-4” (J Nat Prod, 2018)
